Screening results deposited in PubChem by several laboratories.
Mdm2 ligase inh: inhibitors of human Mdm2 E3 ubiquitin ligase; cell-based MDM2 ubiquitination luciferase reporter, 2 h; 0 = plate control, 100 = twice control, blank-subtracted; signal enhancement, % at 5 µM; Q00987; 0.11% of 210,000 active; AID 1230;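 active = signal enhancement of 30% or more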;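 also: luminescence tracks abundance of the self-degrading MDM2-luciferase fusion protein; higher signal means inhibition of MDM2 E3 ligase activity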
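system = mammalian cells stably expressing self-ubiquitinating, self-degrading MDM2 E3–luciferase fusion | quantity = 2000 cells per well seeded | incubation = 4 h cell settling then 2 h compound exposure, 37 °C | signal = SteadyLite luminescence, 15 min reagent step | benchmarks = plate control and blank wells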
S1P3 antagonist: S1P3 (human) receptor antagonism; CHO S1P3 NFAT-BLA reporter, FRET fluorescence, antagonist mode; inhibition, % at 4.98 µM; 0.27% of 170,000 active;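 active = inhibition above the plate cutoff, the mean inhibition of test wells on that plate plus 3 SD, cut at about 28% in these data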;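 also: cells challenged with S1P at its EC80 of 0.8 µM; blue over green emission ratio from cleaved BLA substrate after 4 h stimulation; 0% = S1P-stimulated wells and 100% = unstimulated DMSO-only wells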
Lmaj promast: Leishmania major promastigote growth inhibition; Leishmania major promastigotes, resazurin fluorescence viability; inhibition, % at 10 µM; 9% of 200,000 active; AID 1063; in the data active = inhibition above about 50%;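 also: promastigotes grown with compound for 44 hours at 28 °C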
S1P4 agonist: human S1P4 receptor agonism; O95977; S1P4-expressing cell line, agonist reporter assay; activation, % at 4.98 µM; 0.35% of 220,000 active; in the data active = activation above about 11%;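 also: 0% = DMSO vehicle and 100% = reference agonist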
Target sequence (O95977 whole entry, looked up): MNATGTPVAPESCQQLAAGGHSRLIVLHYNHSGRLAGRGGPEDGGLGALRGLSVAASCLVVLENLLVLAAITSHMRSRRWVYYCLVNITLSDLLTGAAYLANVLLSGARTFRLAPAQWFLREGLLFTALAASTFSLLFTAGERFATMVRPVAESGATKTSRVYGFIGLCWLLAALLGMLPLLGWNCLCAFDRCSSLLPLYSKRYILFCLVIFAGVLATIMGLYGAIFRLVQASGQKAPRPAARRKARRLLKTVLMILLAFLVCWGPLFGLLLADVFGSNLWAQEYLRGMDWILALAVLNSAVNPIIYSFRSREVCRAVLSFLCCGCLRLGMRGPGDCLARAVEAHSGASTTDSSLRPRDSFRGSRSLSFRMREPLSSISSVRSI
S1P4 antagonist: human S1P4 receptor antagonism. S1P4-expressing cells, antagonist mode, reporter read-out. inhibition, % at 4.98 µM. 0.26% of 220,000 active; in the data active = inhibition above about 29%;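 also: 0% = wells stimulated with agonist and 100% = vehicle wells without agonist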
* hit, by the source's call. Many of the other results were omitted from the sample, so hits are more common in it than they were.

For Cn1cc(Br)c(-c2cccc(NC(=O)CC(C)(C)CC(=O)O)c2)n1 the results were Mdm2 ligase inh -14.1, S1P3 antagonist -7.7, S1P4 agonist -0.2 and S1P4 antagonist 15.8.
O=c1c(C(c2ccc(F)cc2)c2c(O)nc3n(c2=O)CCS3)c(O)nc2n1CCS2 was read as Mdm2 ligase inh -9.9, S1P3 antagonist -3.5, S1P4 agonist 0.2 and S1P4 antagonist -0.3.
For O=C(Nc1ccc(Cl)cc1)N1CCSc2ccccc21 the results were Mdm2 ligase inh -3.6, Lmaj promast 90.3*, S1P4 agonist 0.5 and S1P4 antagonist -23.0.
For Cc1nc(NC(=O)/C=C/c2ccco2)sc1C the results were Mdm2 ligase inh -13.7, S1P3 antagonist -8.5, Lmaj promast -6.8, S1P4 agonist -0.5 and S1P4 antagonist -6.8.
Screening CN(C)/C=C(/C(=O)c1ccccc1)n1cncn1 returned Mdm2 ligase inh -1.5, S1P3 antagonist -6.8, Lmaj promast -2.8, S1P4 agonist 1.1 and S1P4 antagonist -16.5.
For O=C(c1cccc(C(F)(F)F)c1)C1CCCN(Cc2ccc(OCCO)cc2)C1 (stereo not given) the results were Mdm2 ligase inh 8.3, S1P3 antagonist 8.4, Lmaj promast 81.0*, S1P4 agonist 0.5 and S1P4 antagonist -4.0.
COC(=O)c1ccc(/C=C/C(=O)c2ccc(OC)c(OC)c2)cc1 was read as Mdm2 ligase inh -8.5, Lmaj promast 39.6, S1P4 agonist -0.8 and S1P4 antagonist 11.2.
For C#CC(CC)(CC)NC(=S)Nc1cccc(C(C)=O)c1 the results were Mdm2 ligase inh 9.3, Lmaj promast 2.2, S1P4 agonist -3.2 and S1P4 antagonist -8.7.
`O=C(C1=NN(c2ccccc2)C2C(=O)N(c3cccc(Cl)c3)C(=O)C12)c1ccccc1` (stereo not given) gave S1P3 antagonist 28.4*, Lmaj promast -10.3, S1P4 agonist -3.4 and S1P4 antagonist 2.6.
Cc1ccc2nc(NC(=O)Cn3cc4c(n3)CCCCC4)sc2c1 was read as Mdm2 ligase inh -20.6, S1P3 antagonist 3.5, Lmaj promast -5.3, S1P4 agonist 0.7 and S1P4 antagonist -6.6.
CN1CCN(C(=S)c2cn(Cc3cccc(F)c3)c3ccccc23)CC1 was read as Mdm2 ligase inh -24.6, S1P3 antagonist -1.6, Lmaj promast 22.7, S1P4 agonist 1.9 and S1P4 antagonist -6.2.
COc1ccc(C2c3c(-c4ccccc4O)n[nH]c3C(=O)N2Cc2ccco2)cc1OC (stereo not given) was read as Mdm2 ligase inh -4.3, S1P3 antagonist -9.3, S1P4 agonist 0.3 and S1P4 antagonist -0.9.
COc1cccc(N(C(=O)c2cccs2)c2nc3ccccc3s2)c1 was read as Mdm2 ligase inh -9.1, S1P3 antagonist 26.7, Lmaj promast 43.8, S1P4 agonist 0.0 and S1P4 antagonist -6.7.
Nc1c2c(nc3ccn(Cc4ccccc4)c(=O)c13)CCC2 was read as Mdm2 ligase inh -11.9, S1P3 antagonist 1.4, Lmaj promast 89.4*, S1P4 agonist -0.6 and S1P4 antagonist 0.9.
Nc1cccn2c(-c3ccc(Cl)cc3)cnc12 was read as Mdm2 ligase inh -10.1, S1P3 antagonist 5.4, Lmaj promast 72.8*, S1P4 agonist 3.7 and S1P4 antagonist -9.0.
For Cc1ccc(NC(=O)c2ccc(Cn3cc([N+](=O)[O-])cn3)cc2)c(C)c1 the results were Mdm2 ligase inh -5.6, S1P3 antagonist -2.7, Lmaj promast -9.2, S1P4 agonist 0.0 and S1P4 antagonist -19.9.
`O=c1[nH]c2c(c(=O)[nH]1)CCC2` gave Mdm2 ligase inh -3.9, S1P3 antagonist -7.1, Lmaj promast -2.3, S1P4 agonist -0.9 and S1P4 antagonist -6.9.
COc1cccc(/C=N/NC(=S)Nc2cccnc2)c1 was read as Mdm2 ligase inh -5.5, S1P3 antagonist -5.6, Lmaj promast 0.3, S1P4 agonist 1.6 and S1P4 antagonist -5.3.
Cc1cc(C(=O)NC(=S)Nc2cccc(NC(=O)C(C)C)c2)ccc1[N+](=O)[O-] was read as Mdm2 ligase inh 1.1, S1P3 antagonist 6.0, Lmaj promast 81.9*, S1P4 agonist 0.2 and S1P4 antagonist -18.9.
`COCn1c(-c2ccc(OC)c(OC)c2)nc2ccccc21` gave Mdm2 ligase inh -10.6, S1P3 antagonist 10.5, Lmaj promast 13.3, S1P4 agonist 1.6 and S1P4 antagonist -2.9.
Fc1ccccc1CN1CCCN(C(=S)Nc2cccc(Cl)c2)C1 was read as Mdm2 ligase inh 11.8, S1P3 antagonist 2.3, Lmaj promast 86.3*, S1P4 agonist 0.5 and S1P4 antagonist -8.7.
